Rows were chosen to be rich in hits. Some 1.8% of all compounds tested hit in one or more screens of this group.
DAGLB inh: blocks human DAGLB lipase activity. Q8NCG7. HEK293T DAGLB membrane lysate, EnzChek fluorogenic substrate. inhibition, % at 5.17 µM. 340,000 compounds, 0.059% hits. AID 504411; in the data active = inhibition above about 34%;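 note: 0% = enzyme with vehicle and 100% = wells lacking enzyme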
Target sequence (Q8NCG7 whole entry, looked up): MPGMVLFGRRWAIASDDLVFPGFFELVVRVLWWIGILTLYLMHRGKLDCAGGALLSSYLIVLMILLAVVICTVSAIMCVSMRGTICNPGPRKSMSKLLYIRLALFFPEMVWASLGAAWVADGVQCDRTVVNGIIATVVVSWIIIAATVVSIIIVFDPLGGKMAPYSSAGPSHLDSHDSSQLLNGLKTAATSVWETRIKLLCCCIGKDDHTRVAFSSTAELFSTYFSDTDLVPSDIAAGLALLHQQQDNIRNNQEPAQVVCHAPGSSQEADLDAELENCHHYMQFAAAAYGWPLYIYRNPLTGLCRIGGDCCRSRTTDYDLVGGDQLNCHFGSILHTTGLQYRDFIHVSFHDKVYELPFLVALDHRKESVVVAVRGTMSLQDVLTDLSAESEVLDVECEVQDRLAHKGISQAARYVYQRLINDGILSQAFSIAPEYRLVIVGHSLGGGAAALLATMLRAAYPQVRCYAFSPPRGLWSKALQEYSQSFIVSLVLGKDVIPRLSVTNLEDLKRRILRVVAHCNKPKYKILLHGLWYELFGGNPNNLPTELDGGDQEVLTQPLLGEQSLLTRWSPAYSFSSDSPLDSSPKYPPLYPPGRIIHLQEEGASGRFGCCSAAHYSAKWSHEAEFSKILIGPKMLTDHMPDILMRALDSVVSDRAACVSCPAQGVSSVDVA
iPSC survival up: hiPSC single-cell survival enhancement; ATPlite luminescence; 100% = ROCK inhibitor wells, 0% = DMSO; survival enhancement, % at 20 µM; 360,000 compounds, 0.044% hits; AID 602274; in the data active = survival enhancement above about 18%;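 note: cells exposed to compounds for 16 hours before the ATP read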
rRNA inh HTS: inhibits bacterial ribosomal RNA function over humanized ribosomes | AID 720706 | 350,000 compounds, 1.6% hits | GFP signal change (wild-type ribosome), % (test concentration not listed) | E. coli WT GFP vs humanized-ribosome RFP mutants, fluorescence, 24 h; hits give low values; DMSO median 0, no signal -100;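 active = significant combined selectivity score with lowered wild-type GFP, culture density cut under 30%, mutant RFP and density less affected; inactive = any of these conditions unmet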
SKN-1 block: C. elegans SKN-1 inhibition; C. elegans VP596 Pgst-4::GFP/RFP ratio, acrylamide-induced, 24 h; inhibition, % at 21.8 µM; 360,000 compounds, 0.49% hits;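 active = interference check ratio from 0.5 to 1.5 plus GFP to RFP signal ratio inhibition reaching or exceeding a fixed threshold, cut at about 30% in these data, passing the limit was not always enough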
Cneo AK release: causes C. neoformans cell lysis; lysis activity, % at 15 µM; AID 651654; 360,000 compounds, 0.2% hits; adenylate kinase release luminescence, 4 h; normalised: neutral wells 0, clomiphene wells 100;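 active = mean lysis activity across replicates of at least 80%, whatever share of replicates individually reach that level; inactive = mean lysis activity below 80%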
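Assay system: log-phase C. neoformans yeast / Quantity: yeast cell density of 5 × 10^6 cells/mL / Medium: fresh YPD growth medium / Compound: single dose / Timing: static 4 h at 37 °C with compound, 1 h detection / Measured by: adenylate kinase release luminescence / Read-out: lysis from increased AK signal / Benchmarks: Clomiphene as positive lysis control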
MT1-MMP act inh: MT1-MMP (human) activation inhibition; P50281; HT1080 RFP-PRO-GFP cells, GFP/RFP ratio fluorescence, overnight; percent of plate control window, DMSO zero; GFP/RFP ratio change, % at 20 µM; 360,000 compounds, 0.061% hits; AID 651647;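 active = GFP/RFP ratio change of at least 30% with cell ATP level not reduced by more than half and red fluorescence within 50% of control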
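Assay system: HT1080 RFP-PRO-GFP cells | Dosing: 20 µM single dose, 1% DMSO | Incubation: Cells overnight before dosing, compound overnight, 37 °C, 5% CO2 | Evaluation: GFP/RFP fluorescence ratio | Control set: DMSO-only wells and HT1080 RFP-L50D-GFP cell wells as references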
AID977621: wild-type E. coli growth inhibition versus H69 humanized strain – H69 mutant RFP, wild-type GFP, cherry-pick, dose response | shares compounds with rRNA inh HTS | fluorescence, 24 h | activity change, negative = inhibition at 50 µM | 1,900 tested, under 10 active;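 active = Wild-type ribosome reporter drop at least double the humanized mutant ribosome reporter drop, growth loss under a set limit; inconclusive = no clear call, values can overlap the other calls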;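 note: wild-type GFP and H69 mutant RFP strains grown together 50/50 in each well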
AID977628: E. coli growth inhibition, wild-type GFP versus h24 humanized RFP strain, dose response, h24 mutant RFP vs wild-type GFP, cherry-pick | shares compounds with rRNA inh HTS | E. coli WT GFP strain growth, fluorescence, 24 h | activity change, negative = inhibition at 50 µM | 1,900 tested, under 10 active | AID 977628;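 active = compound lowering the normal-ribosome reporter at least twice as much as the humanized-ribosome reporter, growth loss under a set limit; inconclusive = no clear call, values can overlap the other calls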;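 note: wild-type GFP and h24 humanized RFP strains co-cultured 1 to 1 per well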
The depositor's hits bear a star; ? = inconclusive; . = no result shown.

SMILES	DAGLB inh	iPSC survival up	rRNA inh HTS	SKN-1 block	Cneo AK release	MT1-MMP act inh	AID977621	AID977628
CCNC(=O)C[C@H]1CC[C@H]2[C@H](COc3ccc(NC(=O)Nc4ccc(C)cc4)cc3C(=O)N2C)O1	.	.	-2	.	-3	.	.	.
Nc1nc(Nc2ccccc2F)nc(NCc2ccco2)c1[N+](=O)[O-]	1	0	-20*	4	.	-1	?	.
CCOc1nc(-c2ccccc2O)nc2ccccc12	-9	2	5	4	.	-1	.	.
O=C(CSc1nnc(COc2cccc3cccnc23)o1)c1ccc(F)cc1	0	3	-25*	10	0	-11	2.1	-6.4
O=C(Nc1cc(F)ccc1F)N1CC(=O)N2[C@@H](CO)[C@H](c3ccc(/C=C/c4ccccc4)cc3)[C@@H]2C1	.	.	-10	.	.	.	.	.
O=C1NC(=O)C(=Cc2ccccc2)N1	0	-2	2	10	4	-4	.	.
CC(C)N(C(=O)CSc1nc2ccccc2n1-c1ccccc1)C(C)C	-10	-1	.	12	1	-6	.	.
CO[C@@H]1CN(C)C(=O)c2cc(NC(=O)c3ccc(Oc4ccccc4)cc3)ccc2OC[C@@H](C)N(C(C)=O)C[C@H]1C	.	.	-2	.	0	.	.	.
COc1cccc(C(=O)Nc2ccc(-c3nc4ccccc4o3)c(O)c2)c1	-5	1	.	18	-1	5	.	.
C=CCNc1ccc2c(c1)OC[C@H](CC(C)C)NS2(=O)=O	.	.	-23*	.	.	.	?	.
CCCCCCCCCCOC(=O)C[N+](C)(C)C/C=C(/C)Cl	3	2	6	3	0	-10	.	.
Cc1cccc(NC(=O)c2c(C)nn(-c3ccccc3)c2Cl)c1	-12	0	-35*	7	.	-3	-11	-22
CC(C)Cn1c(N)c(C(=O)COC(=O)Cc2cccs2)c(=O)n(C)c1=O	-1	0	.	8	0	6	.	.
NC(=O)c1cccnc1Oc1ccc(Cl)cc1Cl	-10	0	-31*	-9	.	2	-6.9	-13
CN(C)CC(=O)N1[C@H](CO)[C@H](c2ccccc2)C12CN(C(=O)c1cccc(F)c1)C2	.	.	4	.	.	.	.	.
COc1ccc2c3c(n(C)c2c1)[C@@H](CO)N(C(=O)CN1CCOCC1)CC31CCN(C)CC1	.	.	7	.	.	.	.	.
O=C(CN1CCCCC1)n1c2ccccc2c2ccccc21	-5	1	-24*	-2	2	1	-3	-0.41
CC1CCCN(c2nc(NCc3ccco3)nc(N)c2[N+](=O)[O-])C1 (stereo not drawn)	-2	2	-30	6	.	-6	.	.
COCCCn1c(C)cc(C(=O)COC(=O)CCc2nc3ccccc3c(=O)[nH]2)c1C	.	.	-27*	.	.	.	-15	.
CCCN1CCN(C(=O)c2ccc(Sc3ccc(C)cc3)c(NC(C)=O)c2)CC1	2	-4	-13*	-9	.	2	-22	-3.8
O=C(c1ccc(N2CCCCC2)c([N+](=O)[O-])c1)N1CCN(c2ccccn2)CC1	9	1	-21*	-11	1	-4	.	?
CCOc1ccc(C(C)=O)cc1CN1C(=O)NC2(CCCCCCC2)C1=O	2	0	-40*	-4	.	2	-0.93	-17
COc1ccc(CN(C)C[C@@H]2Oc3c(NS(=O)(=O)c4c(C)noc4C)cccc3C(=O)N([C@H](C)CO)C[C@@H]2C)cc1	.	.	5	.	-7	.	.	.
O=c1c2ccccc2cnn1Cc1n[nH]c(=S)n1C1CC2CCC1C2 (stereo not drawn)	3	0	-20*	-5	.	7	-3.5	.
CC(=O)c1c(C)nn(CC(O)COc2ccc3c(c2)CCC3)c1C (stereo not drawn)	-1	-3	-22*	3	1	5	-16	.
SMILES	DAGLB inh	iPSC survival up	rRNA inh HTS	SKN-1 block	Cneo AK release	MT1-MMP act inh	AID977621	AID977628
Cc1noc(C)c1NC(=O)Nc1ccc2c(c1)CC(=O)N([C@@H](C)CO)C[C@@H](C)[C@H](CN(C)S(=O)(=O)c1ccc(Cl)cc1)O2	.	.	1	.	-14	.	.	.
COc1ccc(NC(=O)Nc2ccc3c(c2)CC(=O)N([C@H](C)CO)C[C@@H](C)[C@@H](CN(C)C(=O)Nc2ccc(F)cc2)O3)cc1	.	.	4	.	-2	.	.	.
COc1ccccc1-n1c(C)c(C(C)=O)c2cc(O)ccc21	0	0	0	4	3	-5	.	.
C[C@@H](NC(=O)C[C@H]1CC[C@@H]2[C@H](COC[C@@H](O)CN2Cc2cc(F)ccc2F)O1)c1ccccc1	.	.	1	.	2	.	.	.
COc1ccc(-c2noc(CCc3ccccc3)n2)cc1	-21	0	-20*	18	-2	-1	-0.82	-1.8
CN1C(=O)c2cc(NS(=O)(=O)c3ccccc3Cl)ccc2OC[C@@H]2O[C@H](CC(=O)O)CC[C@H]21	.	.	5	.	-4	.	.	.
O=C(NC(=O)c1cccc(F)c1)OC[C@@H]1CCCN2CCCC[C@H]12	-3	-2	7	-21	4	0	.	.
O=C(C[C@H]1CC[C@H](NC(=O)c2ccncc2)[C@H](CO)O1)NCc1ccncn1	.	.	0	.	.	.	.	.
O=C(Nc1ccc(Cl)cn1)c1cc2c(s1)-c1ccccc1OC2	-1	0	-22*	38*	-7	0	-7.2	?
CN(C)C(=O)C1C2NC(=S)N(c3cccc(Cl)c3)C1(C)Oc1ccc(Cl)cc12 (stereo not drawn)	0	0	-22*	2	-2	-2	-2.2	.
COc1cccc(NC2=Nc3cccc4cccc2c34)c1	-1	0	-34*	11	-6	-23	-0.48	.
CCn1cc(Cl)c(C(=O)Nc2cccc(C(F)(F)F)c2)n1	-6	-1	-23*	7	.	-1	-16	.
Cc1noc(C)c1NC(=O)Nc1cccc2c1O[C@@H](CN(C)Cc1ccc(C(=O)O)cc1)[C@H](C)CN([C@H](C)CO)C2=O	.	.	0	.	3	.	.	.
O=C(Nc1cccnc1)c1sc2cccc(F)c2c1Cl	-4	0	-20*	4	1	-18	-8.2	-2.7
CCOC(=O)N1CCN(C(=O)Nc2ccccc2)CC1	2	-1	3	-8	.	6	.	.
COc1ccccc1-c1cnc2c(c1)C(=O)N([C@@H](C)CO)C[C@H](C)[C@H](CN(C)Cc1ccncc1)O2	.	.	-3	.	-2	.	.	.
O=C(C[C@@H]1C[C@@H]2c3cc(NC(=O)c4ccc5c(c4)OCO5)ccc3O[C@@H]2[C@H](CO)O1)NCc1cccnc1	.	.	-1	.	-4	.	.	.
